Published values collected from several papers.
Compare with care: the assays were run in different laboratories.
Effect on: enzyme activity
Action: inhibitor
EGFR L858R/T790M: Epidermal growth factor receptor (EGFR, Homo sapiens, UniProt P00533, L858R/T790M)
EGFR: Epidermal growth factor receptor (EGFR, Homo sapiens, UniProt P00533)
EGFR L858R: Epidermal growth factor receptor (EGFR, Homo sapiens, UniProt P00533, L858R)

| SMILES | target | test | setting | IC50 [nM] |
| --- | --- | --- | --- | --- |
| C=C(Cl)C(=O)Nc1cc(Nc2nc(N3CCc4sccc4C3)c3sccc3n2)c(OC)cc1N(C)CCN(C)C | EGFR L858R/T790M | ELISA | – | 13 |
| COc1ccc(-c2nn(-c3ccc(S(C)(=O)=O)cc3)cc2C=N/N=c2\[nH]c(-c3ccc([N+](=O)[O-])cc3)cs2)cc1 | EGFR L858R/T790M | – | – | 80 |
| Oc1ncnc2cc(Nc3nc(-c4ccc(Cl)cc4)cs3)ccc12 | EGFR | ELISA | – | 4.81 |
| CN1CCN(C/C=N/NC(=O)Nc2cc3c(Nc4ccc(F)c(Cl)c4)ncnc3cc2O[C@H]2CCOC2)CC1 | EGFR | – | – | 1.8 |
| C=C(Cl)C(=O)Nc1cc(Nc2nc(Nc3cnn(C)c3)c3sccc3n2)c(OC)cc1N1CCN(C)CC1 | EGFR | ELISA | – | > 1000 |
| C=CC(=O)Nc1cc(Nc2nccc(Nc3cc(Cl)c(F)cc3C(C)(C)O)n2)c(OC)cc1N1CC[C@@H](N(C)C)C1 | EGFR L858R/T790M | – | with preincubation | 13 |
| CCC(=O)Nc1cc(Nc2nc(N3CCc4sccc4C3)c3cccnc3n2)c(OC)cc1N1CCSCC1 | EGFR | ELISA | – | > 1000 |
| CN(C)C/C=N/NC(=O)Nc1cc2c(Nc3ccc(F)c(Cl)c3)ncnc2cc1O[C@H]1CCOC1 | EGFR | – | – | 0.2 |
| COc1ccc(-c2nn(-c3ccc(S(C)(=O)=O)cc3)cc2/C=N/N=c2\[nH]c(-c3ccc(Br)cc3)cs2)cc1 | EGFR L858R | – | – | 36 |
| COc1cc2c(Nc3ccc(OCCCn4ccnc4[N+](=O)[O-])c(Cl)c3)ncnc2cc1OCCCN1CCOCC1 | EGFR | FRET | – | 330 |
| C=CC(=O)Nc1cc(Nc2nc(N3CCc4sccc4C3)c3cccnc3n2)c(OC)cc1N1CCC(N(C)C)CC1 | EGFR L858R/T790M | ELISA | – | 349 |
| C=CC(=O)Nc1cc(Nc2nccc(-c3cn(C4CC4)c4ccccc34)n2)c(OC)cc1N(C)CCN(C)C | Epidermal growth factor receptor (EGFR, Homo sapiens, UniProt P00533, G719D) | TR-FRET | – | 54.1 |
| Oc1ncnc2cc(Nc3nc(-c4ccccc4)cs3)ccc12 | EGFR | ELISA | – | 10 |
| COc1cc2ncnc(Nc3ccc(F)c(Cl)c3)c2cc1NC(=O)N/N=C/c1cccn1CCN(C)C | EGFR | – | – | 0.1 |
| Fc1ccc(-c2n[nH]cc2C=NNc2ccnc3cc(Cl)ccc23)cc1 | EGFR | mobility shift | – | 73000 |
| O=C(N/N=C/c1cccn1CCCN1CCCCC1)Nc1cc2c(Nc3ccc(F)c(Cl)c3)ncnc2cc1O[C@H]1CCOC1 | EGFR L858R/T790M | – | – | 11.4 |

| SMILES | target | test | setting | IC50 [nM] |
| --- | --- | --- | --- | --- |
| OCc1ccc(Nc2ccc3ncnc(Nc4cccc(C(F)(F)F)c4)c3c2)cc1 | EGFR | radiometric | – | 8.67 |
| C=C(Cl)C(=O)Nc1cc(Nc2nc(N3CCOCC3)c3sccc3n2)c(OC)cc1N(C)CCN(C)C | EGFR | ELISA | – | > 1000 |
| Oc1ncnc2cc(Nc3nc(-c4ccc(C(F)(F)F)cc4)cs3)ccc12 | EGFR | ELISA | – | 2.17 |
| CC(C)Cc1ccc(-c2nn(-c3ccc(S(C)(=O)=O)cc3)cc2/C=N/N=c2\[nH]c(-c3ccc([N+](=O)[O-])cc3)cs2)cc1 | EGFR L858R | – | – | 114 |
| COc1cc2ncnc(Nc3ccc(F)c(Cl)c3)c2cc1NC(=O)N/N=C/c1cccn1CCCN(C)C | EGFR L858R/T790M | – | – | 24.3 |
| COCCOc1cc2ncnc(Nc3ccc(OCCCn4ccnc4[N+](=O)[O-])c(Cl)c3)c2cc1OCCOC | EGFR | FRET | – | 400 |
| Oc1ccc(-c2csc(Nc3ccc4c(O)ncnc4c3)n2)cc1 | EGFR | ELISA | – | 16.3 |
| O=C(N/N=C/CN1CCOCC1)Nc1cc2c(Nc3ccc(F)c(Cl)c3)ncnc2cc1O[C@H]1CCOC1 | EGFR | – | – | 1.5 |
| COCCOc1cc2ncnc(Nc3ccc(OCCn4ccnc4[N+](=O)[O-])c(Cl)c3)c2cc1OCCOC | EGFR | FRET | – | 230 |
| Cc1ccc(-c2csc(Nc3ccc4c(O)ncnc4c3)n2)cc1 | EGFR | ELISA | – | 8.59 |
| CCN(CC)CCCn1cccc1/C=N/NC(=O)Nc1cc2c(Nc3ccc(F)c(Cl)c3)ncnc2cc1O[C@H]1CCOC1 | EGFR L858R/T790M | – | – | 12.8 |
| COc1cc2ncnc(Nc3ccccc3)c2cc1OC | EGFR | mobility shift | – | 14 |
| OCc1ccc(Nc2ccc3c(Nc4cccc(C(F)(F)F)c4)ncnc3c2)cc1 | EGFR | radiometric | – | 2.53 |
| C=C(Cl)C(=O)Nc1cc(Nc2nc(Nc3cnn(C)c3)c3sccc3n2)c(OC)cc1N(C)CCN(C)C | EGFR L858R/T790M | ELISA | – | 5.9 |
| O=C(N/N=C/c1cccn1CCN1CCOCC1)Nc1cc2c(Nc3ccc(F)c(Cl)c3)ncnc2cc1O[C@H]1CCOC1 | EGFR | – | – | 0.6 |
| COc1ccc2c(Oc3ccc4c(C(=O)Nc5ccccc5N)cccc4c3)ccnc2c1 | EGFR | – | – | > 500 |
